Results as given in ChEMBL document CHEMBL1156445, “The rapamycin-binding domain of the protein kinase mammalian target of rapamycin is a destabilizing domain” (J Biol Chem, 2007).
pEC50: −log10 of the molar value. Active and inactive are the calls of the source. The rule behind the calls is not given here.

Tests used:
Type in all cases: cell-based
[1] = Activation of FKBP12-rapamycin binding domain stop codon>Leu mutant in african green monkey COS1 cells after 16 hrs assessed as induction of secreted alkaline phosphatase expression assay; conditions: COS-1, 16 h
Summary of the method: (§1)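 COS-1 cells co-transfected by electroporation with Gal4BD-FKBP (pBJ5-GF3E), VP16AD-FRB (pBJ5-FRBVE, wild-type or mutant FRB) and SeAP reporter (pG5IL2SX). Cells treated in quadruplicate for 16 h with iRap (0.5-500 nM) or rapamycin (0.05-50 nM). SeAP read as fluorescence from methylumbelliferylphosphate substrate. EC50 derived from curve fits of mean (±SEM).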

NIH3T3 [2] = assay: Effect on stability of wild-type FKBP12-rapamycin binding domain protein expressed in mouse NIH3T3 cells assessed as increase in yellow fluorescent protein fluorescence level at 100 nM after 24 hrs by flow cytometry
Summary of the method: (§2)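 NIH3T3 cells stably transduced with wtFRB-YFP, treated with iRap (10 nM to 10 μM). YFP fluorescence monitored by flow cytometry over 24 h, 10,000 events per sample. Mean fluorescence intensity expressed relative to the overall highest value; duplicate.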

[3] = Activation of FKBP12-rapamycin binding domain N2043S stop codon mutant in african green monkey COS1 cells after 16 hrs assessed as induction of secreted alkaline phosphatase expression assay; conditions: COS-1, 16 h; summary of the method: as §1
[4] = Activation of FKBP12-rapamycin binding domain M2026V E2049G stop codon mutant in african green monkey COS1 cells after 16 hrs assessed as induction of secreted alkaline phosphatase expression assay; conditions: COS-1, 16 h; summary of the method: as §1
NIH3T3 [5] = assay: Effect on stability of wild-type FKBP12-rapamycin binding domain protein expressed in mouse NIH3T3 cells assessed as increase in yellow fluorescent protein fluorescence level at 1 uM after 24 hrs by flow cytometry
Summary of the method: (§3)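 FRB (mTOR residues 2015-2114, wild-type or mutant) fused to N-terminus of YFP in pBMN. NIH3T3 cells stably transduced with retrovirus from ΦNX cells; 293T cells transiently transfected (wild-type only). Cells mock-treated or given 1 μM iRap for 24 h, then trypsinized, PBS-washed and analysed by flow cytometry (10,000 events). Mean fluorescence intensity, triplicate.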

[6] = Activation of FKBP12-rapamycin binding domain I2021T E2029G L2037S stop codon mutant in african green monkey COS1 cells after 16 hrs assessed as induction of secreted alkaline phosphatase expression assay; conditions: COS-1, 16 h; summary of the method: as §1
[7] = Activation of FKBP12-rapamycin binding domain I2021V stop codon mutant in african green monkey COS1 cells after 16 hrs assessed as induction of secreted alkaline phosphatase expression assay; conditions: COS-1, 16 h; summary of the method: as §1
NIH3T3 [8] = assay: Effect on stability of FKBP12-rapamycin binding domain H2024R stop codon mutant expressed in mouse NIH3T3 cells assessed as increase in yellow fluorescent protein fluorescence level at 1 uM after 24 hrs by flow cytometry; summary of the method: as §3
[9] = Activation of FKBP12-rapamycin binding domain A2020V I2021T D2096G stop codon mutant in african green monkey COS1 cells after 16 hrs assessed as induction of secreted alkaline phosphatase expression assay; conditions: COS-1, 16 h; summary of the method: as §1
NIH3T3 [10] = assay: Effect on stability of FKBP12-rapamycin binding domain N2043S stop codon mutant expressed in mouse NIH3T3 cells assessed as increase in yellow fluorescent protein fluorescence level at 1 uM after 24 hrs by flow cytometry; summary of the method: as §3
NIH3T3 [11] = assay: Effect on stability of wild-type FKBP12-rapamycin binding domain protein expressed in mouse NIH3T3 cells assessed as increase in yellow fluorescent protein fluorescence level at 10 nM after 24 hrs by flow cytometry; summary of the method: as §2
[12] = Activation of FKBP12-rapamycin binding domain C2085R stop codon mutant in african green monkey COS1 cells after 16 hrs assessed as induction of secreted alkaline phosphatase expression assay; conditions: COS-1, 16 h; summary of the method: as §1
[13] = Activation of FKBP12-rapamycin binding domain S2069P M2079I stop codon mutant in african green monkey COS1 cells after 16 hrs assessed as induction of secreted alkaline phosphatase expression assay; conditions: COS-1, 16 h; summary of the method: as §1
[14] = Activation of FKBP12-rapamycin binding domain I2021T W2023R K2045L S2112P stop codon mutant in african green monkey COS1 cells after 16 hrs assessed as induction of secreted alkaline phosphatase expression assay; conditions: COS-1, 16 h; summary of the method: as §1
[15] = Activation of FKBP12-rapamycin binding domain R2110 mutant in african green monkey COS1 cells after 16 hrs assessed as induction of secreted alkaline phosphatase expression assay; conditions: COS-1, 16 h; summary of the method: as §1
[16] = Activation of wild-type FKBP12-rapamycin binding domain protein in african green monkey COS1 cells after 16 hrs assessed as induction of secreted alkaline phosphatase expression assay; conditions: COS-1, 16 h; summary of the method: as §1
[17] = Activation of FKBP12-rapamycin binding domain E2067G stop codon mutant in african green monkey COS1 cells after 16 hrs assessed as induction of secreted alkaline phosphatase expression assay; conditions: COS-1, 16 h; summary of the method: as §1
[18] = Activation of FKBP12-rapamycin binding domain H2024R stop codon mutant protein in african green monkey COS1 cells after 16 hrs assessed as induction of secreted alkaline phosphatase expression assay; conditions: COS-1, 16 h; summary of the method: as §1
NIH3T3 [19] = assay: Effect on stability of FKBP12-rapamycin binding domain K2066R D2077G stop codon mutant expressed in mouse NIH3T3 cells assessed as increase in yellow fluorescent protein fluorescence level at 1 uM after 24 hrs by flow cytometry; summary of the method: as §3
293T = assay: Effect on stability of wild-type FKBP12-rapamycin binding domain protein expressed in human 293T cells assessed as increase in yellow fluorescent protein fluorescence level at 1 uM after 24 hrs by flow cytometry; summary of the method: as §3
[20] = Activation of FKBP12-rapamycin binding domain I2017V E2033G stop codon mutant in african green monkey COS1 cells after 16 hrs assessed as induction of secreted alkaline phosphatase expression assay; conditions: COS-1, 16 h; summary of the method: as §1
[21] = Activation of FKBP12-rapamycin binding domain T2068S E2080G stop codon mutant in african green monkey COS1 cells after 16 hrs assessed as induction of secreted alkaline phosphatase expression assay; conditions: COS-1, 16 h; summary of the method: as §1
[22] = Activation of FKBP12-rapamycin binding domain K2066R D2077G stop codon mutant in african green monkey COS1 cells after 16 hrs assessed as induction of secreted alkaline phosphatase expression assay; conditions: COS-1, 16 h; summary of the method: as §1
NIH3T3 [23] = assay: Effect on stability of FKBP12-rapamycin binding domain T2068S E2080G stop codon mutant expressed in mouse NIH3T3 cells assessed as increase in yellow fluorescent protein fluorescence level at 1 uM after 24 hrs by flow cytometry; summary of the method: as §3
[24] = Activation of FKBP12-rapamycin binding domain I2021T M2058V G2061D K2066R K2090R S2091L stop codon mutant in african green monkey COS1 cells after 16 hrs assessed as induction of secreted alkaline phosphatase expression assay; conditions: COS-1, 16 h; summary of the method: as §1
[25] = Activation of FKBP12-rapamycin binding domain T2064I Y2074H K2090R stop codon mutant in african green monkey COS1 cells after 16 hrs assessed as induction of secreted alkaline phosphatase expression assay; conditions: COS-1, 16 h; summary of the method: as §1
[26] = Activation of FKBP12-rapamycin binding domain S2069P stop codon mutant in african green monkey COS1 cells after 16 hrs assessed as induction of secreted alkaline phosphatase expression assay; conditions: COS-1, 16 h; summary of the method: as §1
[27] = Activation of FKBP12-rapamycin binding domain mutant in african green monkey COS1 cells after 16 hrs assessed as induction of secreted alkaline phosphatase expression assay; conditions: COS-1, 16 h; summary of the method: as §1
[28] = Activation of FKBP12-rapamycin binding domain I2021T A2100V stop codon mutant in african green monkey COS1 cells after 16 hrs assessed as induction of secreted alkaline phosphatase expression assay; conditions: COS-1, 16 h; summary of the method: as §1
[29] = Activation of FKBP12-rapamycin binding domain I2021T K2045E E2049G M2057T E2083K stop codon mutant in african green monkey COS1 cells after 16 hrs assessed as induction of secreted alkaline phosphatase expression assay; conditions: COS-1, 16 h; summary of the method: as §1
NIH3T3 [30] = assay: Effect on stability of wild-type FKBP12-rapamycin binding domain protein expressed in mouse NIH3T3 cells assessed as increase in yellow fluorescent protein fluorescence level at 10 uM after 24 hrs by flow cytometry; summary of the method: as §2

CO[C@@H]1C[C@H](C[C@@H](C)[C@@H]2CC(=O)[C@H](C)/C=C(\C)[C@@H](O)[C@@H](OC)C(=O)[C@H](C)C[C@H](C)/C=C/C=C/C=C(\C)[C@@H](c3[nH]c4ccccc4c3C)C[C@@H]3CC[C@@H](C)[C@@](O)(O3)C(=O)C(=O)N3CCCC[C@H]3C(=O)O2)CC[C@H]1O
pEC50 [1]: 7.59 | Activity (NIH3T3 [2]): Active | pEC50 [3]: 7.60 | pEC50 [4]: 7.41 | Activity (NIH3T3 [5]): 10 | pEC50 [6]: 7.05 | pEC50 [7]: 7.55 | Activity (NIH3T3 [8]): 4 | pEC50 [9]: 7.38 | Activity (NIH3T3 [10]): 8 | Activity (NIH3T3 [11]): Active | pEC50 [12]: 7.48 | pEC50 [13]: 7.41 | pEC50 [14]: 7.50 | pEC50 [15]: 6.60 | pEC50 [16]: 7.69 | pEC50 [17]: 7.35 | pEC50 [18]: 7.84 | Activity (NIH3T3 [19]): 7 | Activity (293T): Active | pEC50 [20]: 7.64 | pEC50 [21]: 7.71 | pEC50 [22]: 7.69 | Activity (NIH3T3 [23]): 5 | pEC50 [24]: 7.00 | pEC50 [25]: 7.66 | pEC50 [26]: 7.37 | pEC50 [27]: 7.49 | pEC50 [28]: 7.17 | pEC50 [29]: 7.53 | Activity (NIH3T3 [30]): Active
